Results taken from ChEMBL document CHEMBL4261487, “Small structural changes of the imidazopyridine diacylglycerol acyltransferase 2 (DGAT2) inhibitors produce an improved safety profile” (Medchemcomm, 2017).
In brackets after ≈: the same amount, converted by molar mass.

Experiments:
CYP3A4 = CYP3A4 (Homo sapiens, UniProt P08684); experiment: (§1) Drug metabolism in human liver microsomes assessed as CYP3A4-mediated oxidative metabolism by measuring clearance rate; type: ADME; conditions: liver microsomes, read-out: CLH
CYP3A4, sequence (P08684 whole entry): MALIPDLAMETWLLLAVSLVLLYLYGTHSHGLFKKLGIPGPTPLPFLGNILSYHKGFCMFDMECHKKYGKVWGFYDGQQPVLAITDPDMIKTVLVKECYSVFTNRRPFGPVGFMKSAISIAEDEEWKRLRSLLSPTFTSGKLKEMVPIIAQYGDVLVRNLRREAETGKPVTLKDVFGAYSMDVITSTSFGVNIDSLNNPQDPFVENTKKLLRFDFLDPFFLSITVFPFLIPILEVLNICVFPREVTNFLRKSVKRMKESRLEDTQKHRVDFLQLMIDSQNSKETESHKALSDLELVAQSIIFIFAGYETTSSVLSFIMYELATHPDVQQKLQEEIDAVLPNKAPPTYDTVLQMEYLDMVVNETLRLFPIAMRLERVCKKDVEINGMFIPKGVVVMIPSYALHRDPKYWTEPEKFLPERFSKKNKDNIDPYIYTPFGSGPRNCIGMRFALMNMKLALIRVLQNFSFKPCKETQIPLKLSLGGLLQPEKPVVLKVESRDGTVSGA

UGT = experiment: (§2) Drug metabolism in human liver microsomes assessed as UGT-mediated glucuronidation by measuring clearance rate; type: ADME; conditions: liver microsomes, read-out: CLH
[1] = target: T1, Diacylglycerol O-acyltransferase 2 (Homo sapiens, UniProt Q96PD7); experiment: Inhibition of human DGAT2
T1 sequence (Q96PD7 whole entry): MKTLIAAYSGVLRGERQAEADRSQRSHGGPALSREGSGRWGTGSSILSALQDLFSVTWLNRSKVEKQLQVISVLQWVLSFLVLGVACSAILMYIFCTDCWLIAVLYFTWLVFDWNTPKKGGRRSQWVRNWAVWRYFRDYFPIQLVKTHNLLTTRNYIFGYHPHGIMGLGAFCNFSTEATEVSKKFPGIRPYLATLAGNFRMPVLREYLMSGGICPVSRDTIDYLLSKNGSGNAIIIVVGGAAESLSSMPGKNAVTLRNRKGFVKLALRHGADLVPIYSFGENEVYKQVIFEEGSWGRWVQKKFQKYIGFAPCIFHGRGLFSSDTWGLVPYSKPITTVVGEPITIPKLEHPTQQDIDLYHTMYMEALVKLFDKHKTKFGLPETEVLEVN
Procedure, shortened: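 IC50 against human DGAT2 in an enzymatic assay, reported as the geometric mean of at least three replicates with SEM.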

Rattus norvegicus = experiment: In vivo DGAT2 inhibition in po dosed sucrose-fed rat assessed as decrease in plasma triglyceride levels after 2 hrs; type: functional, organism-based
Procedure, shortened: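 Rats fed a high-sucrose diet, single oral dose of test article or vehicle; plasma TG measured in tail-vein blood 2 h post dose; n = 7–8 per group; results as percent change from vehicle group, one-way ANOVA with Dunnett's test.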

[2] = as §2; type: ADME; conditions: microsomes
Cytochrome P450 3A4 [3] = target: T2, Cytochrome P450 3A4 (Homo sapiens, UniProt P08684); experiment: as §1; type: ADME; conditions: microsomes
T2 sequence (P08684 whole entry): as the sequence (P08684 whole entry) above

[4] = target: T3, Diacylglycerol O-acyltransferase 2 (Rattus norvegicus, UniProt Q5FVP8); experiment: Inhibition of rat DGAT2
T3 sequence (Q5FVP8 whole entry): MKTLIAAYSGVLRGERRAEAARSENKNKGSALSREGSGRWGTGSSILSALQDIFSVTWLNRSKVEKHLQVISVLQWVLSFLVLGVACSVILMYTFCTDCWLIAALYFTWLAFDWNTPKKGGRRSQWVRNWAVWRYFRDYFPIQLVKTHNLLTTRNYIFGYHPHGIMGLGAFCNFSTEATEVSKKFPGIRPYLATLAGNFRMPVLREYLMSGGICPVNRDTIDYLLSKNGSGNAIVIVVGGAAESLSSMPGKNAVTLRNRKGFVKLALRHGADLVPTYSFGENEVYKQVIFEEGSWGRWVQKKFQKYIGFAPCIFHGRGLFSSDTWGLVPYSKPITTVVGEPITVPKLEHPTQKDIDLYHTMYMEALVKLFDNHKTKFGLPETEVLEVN

[5] = target: T4, Diacylglycerol O-acyltransferase 2 (Canis lupus familiaris, UniProt A0A8I3NDW2); experiment: Inhibition of dog DGAT2
T4 sequence (A0A8I3NDW2 whole entry): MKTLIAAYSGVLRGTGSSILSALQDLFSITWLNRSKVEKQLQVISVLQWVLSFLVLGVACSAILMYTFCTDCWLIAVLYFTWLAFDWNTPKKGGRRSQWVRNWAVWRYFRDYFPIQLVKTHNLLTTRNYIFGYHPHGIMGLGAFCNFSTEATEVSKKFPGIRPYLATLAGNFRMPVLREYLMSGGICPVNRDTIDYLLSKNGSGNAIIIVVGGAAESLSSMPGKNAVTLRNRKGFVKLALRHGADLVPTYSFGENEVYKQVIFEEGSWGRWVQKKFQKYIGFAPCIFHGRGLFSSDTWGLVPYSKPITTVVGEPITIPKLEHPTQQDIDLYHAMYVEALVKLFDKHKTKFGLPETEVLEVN

[6] = target: T5, Diacylglycerol O-acyltransferase 1 (Homo sapiens, UniProt O75907); experiment: Inhibition of DGAT1 (unknown origin)
T5 sequence (O75907 whole entry): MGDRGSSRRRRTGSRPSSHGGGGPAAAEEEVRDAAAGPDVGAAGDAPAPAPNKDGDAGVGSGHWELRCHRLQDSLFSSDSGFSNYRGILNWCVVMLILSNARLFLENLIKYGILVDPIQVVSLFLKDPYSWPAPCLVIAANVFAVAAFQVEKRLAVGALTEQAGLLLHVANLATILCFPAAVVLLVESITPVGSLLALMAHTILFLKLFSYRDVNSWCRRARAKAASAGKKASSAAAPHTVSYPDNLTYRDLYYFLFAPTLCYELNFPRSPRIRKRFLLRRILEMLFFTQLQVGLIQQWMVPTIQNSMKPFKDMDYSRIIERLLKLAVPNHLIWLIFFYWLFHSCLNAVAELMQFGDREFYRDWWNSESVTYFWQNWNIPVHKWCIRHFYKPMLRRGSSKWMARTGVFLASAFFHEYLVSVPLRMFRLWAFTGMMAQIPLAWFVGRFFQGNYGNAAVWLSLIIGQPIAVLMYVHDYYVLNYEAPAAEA

[7] = Apparent intrinsic clearance in human hepatocytes assessed per million cells; type: ADME, cell-based, Hepatocyte
[8] = Apparent intrinsic clearance in rat hepatocytes assessed per million cells; type: ADME, cell-based, Hepatocyte
[9] = Apparent intrinsic clearance in dog hepatocytes assessed per million cells; type: ADME, cell-based, Canis lupus familiaris, Hepatocyte
[10] = Drug metabolism in human liver microsomes assessed as fraction of UGT-mediated glucuronidation preincubated for 5 mins followed by addition of NADPH regenerating system and measured after 2.5 to 60 mins; type: ADME
Procedure, shortened: (§3)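 Fractions of metabolism attributed to CYP oxidation and UGT glucuronidation were derived from human liver microsomal incubations. For the glucuronidation arm, microsomes were supplemented with the UGT cofactor UDP-glucuronic acid.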

Cytochrome P450 3A4 [11] = target: T2, Cytochrome P450 3A4; experiment: Drug metabolism in human liver microsomes assessed as fraction of CYP3A4-mediated oxidative metabolism preincubated for 5 mins followed by addition of NADPH regenerating system and measured after 2.5 to 60 mins; type: ADME; procedure, shortened: as §3
[12] = Apparent permeability of the compound at pH 7.4; type: ADME; conditions: not told
[13] = Thermodynamic solubility of the compound at pH 6.5; type: physicochemical; conditions: buffer, read-out: Therm_solubility
[14] = Fraction unbound in rat plasma; type: ADME, cell-free
[15] = Fraction unbound in dog plasma; type: ADME, cell-free, Canis lupus familiaris
[16] = Half life in beagle dog at 1 mg/kg, iv; type: ADME, organism-based, Canis lupus familiaris; conditions: in vivo
[17] = Half life in beagle dog at 5 mg/kg, po; type: ADME, organism-based, Canis lupus familiaris; conditions: in vivo
[18] = Plasma clearance in beagle dog at 1 mg/kg, iv; type: ADME, organism-based, Canis lupus familiaris
[19] = Volume of distribution at steady state in beagle dog at 1 mg/kg, iv; type: ADME, organism-based, Canis lupus familiaris; conditions: in vivo, read-out: Vdss
Procedure, shortened: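 Male Beagle dogs, single iv dose, crystalline form of compound; value is the mean of two experiments.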

[20] = Oral bioavailability in beagle dog at 5 mg/kg; type: ADME, organism-based, Canis lupus familiaris; conditions: in vivo
Canis familiaris [21] = experiment: Unbound Cmax in beagle dog at 10 mg/kg, po qd administered for 1 month; type: ADME, organism-based, Canis lupus familiaris; conditions: in vivo
Procedure, shortened: (§4)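 Beagle dogs were dosed orally once daily in a 14-day exploratory study or 1-month toxicity studies. Steady-state systemic exposure over the 24 h dosing interval is reported as the mean of male and female values combined.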

[22] = Ratio of Cmax in beagle dog at 10 mg/kg, po qd administered for 1 month to IC50 for in vitro inhibition of dog DGAT2; type: organism-based, Canis lupus familiaris; conditions: in vivo
Procedure, shortened: (§5)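 One-month toxicity study in Beagle dogs with N = 2/sex/dose. Plasma exposure at each dose level was referenced to the dog DGAT2 enzymatic IC50, reported as the geometric mean of at least three replicates.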

Canis familiaris [23] = experiment: Unbound AUC in beagle dog at 10 mg/kg, po qd administered for 1 month; type: ADME, organism-based, Canis lupus familiaris; conditions: in vivo; procedure, shortened: as §4
Canis familiaris [24] = experiment: In vivo inhibition of DGAT2 in beagle dog assessed as coverage of in vitro IC50 for dog DGAT2 at 10 mg/kg, po qd administered for 1 month; type: functional, Canis lupus familiaris; design: scale not given: the % may be the effect or the level left
Procedure, shortened: (§6)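 Beagle dogs, once-daily oral dosing for 14 days or 1 month; systemic exposure with sexes combined; coverage is the average % above dog DGAT2 IC50 at steady state over the 24 h dosing interval.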

Canis familiaris [25] = experiment: Unbound Cmax in beagle dog at 3 mg/kg, po qd administered for 1 month; type: ADME, organism-based, Canis lupus familiaris; conditions: in vivo
Procedure, shortened: (§7)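 One-month dog toxicity study with once-daily oral dosing. Toxicity groups were 2/sex/dose, and unbound peak exposure was taken from toxicokinetic sampling.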

Canis familiaris [26] = experiment: Unbound Cmax in beagle dog at 30 mg/kg, po qd administered for 1 month; type: ADME, organism-based, Canis lupus familiaris; conditions: in vivo; procedure, shortened: as §7
[27] = Ratio of Cmax in beagle dog at 3 mg/kg, po qd administered for 1 month to IC50 for in vitro inhibition of dog DGAT2; type: organism-based, Canis lupus familiaris; conditions: in vivo; procedure, shortened: as §5
[28] = Ratio of Cmax in beagle dog at 30 mg/kg, po qd administered for 1 month to IC50 for in vitro inhibition of dog DGAT2; type: organism-based, Canis lupus familiaris; conditions: in vivo; procedure, shortened: as §5
Canis familiaris [29] = experiment: Unbound AUC in beagle dog at 3 mg/kg, po qd administered for 1 month; type: ADME, organism-based, Canis lupus familiaris; conditions: in vivo; procedure, shortened: as §4
Canis familiaris [30] = experiment: Unbound AUC in beagle dog at 30 mg/kg, po qd administered for 1 month; type: ADME, organism-based, Canis lupus familiaris; conditions: in vivo; procedure, shortened: as §4
Canis familiaris [31] = experiment: In vivo inhibition of DGAT2 in beagle dog assessed as coverage of in vitro IC50 for dog DGAT2 at 3 mg/kg, po qd administered for 1 month; type: functional, Canis lupus familiaris; design: scale not given: the % may be the effect or the level left; procedure, shortened: as §6
Canis familiaris [32] = experiment: In vivo inhibition of DGAT2 in beagle dog assessed as coverage of in vitro IC50 for dog DGAT2 at 30 mg/kg, po qd administered for 1 month; type: functional, Canis lupus familiaris; design: scale not given: the % may be the effect or the level left; procedure, shortened: as §6
Canis familiaris [33] = experiment: Toxicity in beagle dog at 3 to 30 mg/kg, po qd administered for 1 month; type: organism-based, Canis lupus familiaris; conditions: in vivo

## CC(C)(c1nc2ccc(N3CCC[C@@H](C(=O)N4CCCC4)C3)nc2[nH]1)n1cc(Cl)cn1
CYP3A4
  microsomal CLint: 35.4 µL/min/mg

## C[C@H](c1nc2ccc(N3CCC[C@@H](C(=O)N4CCCC4)C3)nc2[nH]1)n1cc(Cl)cn1
UGT
  microsomal CLint: 7.6 µL/min/mg
CYP3A4
  microsomal CLint: 26 µL/min/mg

## CC(c1nc2cnc(N3CCC[C@@H](C(=O)N4CCCC4)C3)nc2[nH]1)n1cc(Cl)cn1 (single isomer, unassigned; diastereomer 2)
[1]
  IC50: 37 nM
UGT
  microsomal CLint: 15.2 µL/min/mg
CYP3A4
  microsomal CLint: 21.5 µL/min/mg

## CC(c1nc2cnc(N3CCC[C@@H](C(=O)N4CCCC4)C3)nc2[nH]1)n1cc(Cl)cn1 (single isomer, unassigned; diastereomer 1) [listing 1 of 2 here]
Rattus norvegicus
  inhibition: Dose-dependent effect

## CC(c1nc2cnc(N3CCC[C@@H](C(=O)N4CCCC4)C3)nc2[nH]1)n1cc(Cl)cn1 (single isomer, unassigned; diastereomer 1) [listing 2 of 2 here]
[1]
  IC50: 26 nM
[2]
  CLH: 20.3 µL/min/mg
Cytochrome P450 3A4 [3]
  CLH: 23.5 µL/min/mg
[4]
  IC50: 241 nM
[5]
  IC50: 53 nM
[6]
  IC50: > 50000 nM
[7]
  CLH(app): 13.1 µL/min
[8]
  CLH(app): 12 µL/min
[9]
  CLH(app): < 8 µL/min
[10]
  Ratio: 0.52
Cytochrome P450 3A4 [11]
  Ratio: 0.48
[12]
  Papp: 16.2 ×10⁻⁶ cm/s
[13]
  solubility thermodynamic: 53 µg/mL (≈ 124 µM)
[14]
  fraction unbound: 0.18
[15]
  fraction unbound: 0.25
[16]
  half-life: 1.1 h
[17]
  half-life: 3.8 h
[18]
  clearance: 7.3 mL/min/kg
[19]
  Vd: 0.58 L/kg
[20]
  bioavailability: 32%
Canis familiaris [21]
  fCmax: 487 nM
[22]
  Ratio: 9
Canis familiaris [23]
  fAUC: 540 ng·h/mL
Canis familiaris [24]
  Activity: 50%
Canis familiaris [25]
  fCmax: 140 nM
Canis familiaris [26]
  fCmax: 1760 nM
[27]
  Ratio: 3
[28]
  Ratio: 33
Canis familiaris [29]
  fAUC: 149 ng·h/mL
Canis familiaris [30]
  fAUC: 1560 ng·h/mL
Canis familiaris [31]
  Activity: 21%
Canis familiaris [32]
  Activity: 74%
Canis familiaris [33]
  Activity: Non-Toxic
